The source of these data is ChEMBL document CHEMBL1124062, “Structure-affinity relationships of arylquinolizines at alpha-adrenoceptors” (J Med Chem, 1988).

Each structure is given as a SMILES string.

Data set [1] can be described thus: Partition coefficient (logD) (octanol/phosphate buffer). It counts as physicochemical. The essentials:
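Shake-flask partition between octanol and pH 7.4 phosphate buffer of ionic strength 0.1 as the aqueous phase. Compound level in each phase read by UV absorption.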

For data set [2], the target named is T1, Alpha-1A adrenergic receptor (Bos taurus, UniProt P18130).
T1 sequence (P18130 whole entry): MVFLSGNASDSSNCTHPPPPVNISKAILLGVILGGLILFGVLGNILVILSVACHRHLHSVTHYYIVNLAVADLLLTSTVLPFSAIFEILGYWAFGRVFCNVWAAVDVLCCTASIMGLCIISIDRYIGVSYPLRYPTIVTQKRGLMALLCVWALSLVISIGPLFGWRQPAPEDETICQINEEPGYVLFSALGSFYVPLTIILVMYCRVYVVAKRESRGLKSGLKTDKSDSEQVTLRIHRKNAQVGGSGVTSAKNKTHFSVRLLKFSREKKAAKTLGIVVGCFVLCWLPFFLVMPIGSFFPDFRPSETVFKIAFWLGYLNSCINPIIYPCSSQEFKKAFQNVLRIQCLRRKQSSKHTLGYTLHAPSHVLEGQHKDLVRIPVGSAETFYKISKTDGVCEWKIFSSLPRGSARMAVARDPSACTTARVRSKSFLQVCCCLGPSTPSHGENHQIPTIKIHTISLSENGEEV
Kind of data set: Compound was evaluated for log 1/Ki at alpha-1 adrenergic receptor. To be noted: read-out: Log 1/Ki (converted). The essentials: (§1)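 Membranes from calf cerebral cortex as the receptor source. Alpha1 sites labelled with [3H]prazosin and alpha2 sites with [3H]clonidine. Affinity measured as displacement of each radioligand.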

Data set [3] deals with T2, Alpha-2A adrenergic receptor (Bos taurus, UniProt Q28838).
T2 sequence (Q28838 whole entry): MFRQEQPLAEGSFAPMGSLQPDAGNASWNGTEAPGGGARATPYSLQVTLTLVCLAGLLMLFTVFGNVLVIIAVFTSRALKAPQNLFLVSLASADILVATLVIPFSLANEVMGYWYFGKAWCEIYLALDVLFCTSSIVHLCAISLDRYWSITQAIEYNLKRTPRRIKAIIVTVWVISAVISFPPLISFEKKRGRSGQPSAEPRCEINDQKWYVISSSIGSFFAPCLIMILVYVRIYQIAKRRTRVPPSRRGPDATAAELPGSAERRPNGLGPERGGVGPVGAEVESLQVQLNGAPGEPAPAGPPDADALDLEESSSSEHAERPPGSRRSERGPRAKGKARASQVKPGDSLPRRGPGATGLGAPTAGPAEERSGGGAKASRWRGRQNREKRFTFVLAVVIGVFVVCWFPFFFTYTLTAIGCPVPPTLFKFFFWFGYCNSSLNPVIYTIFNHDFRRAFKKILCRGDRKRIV
Kind of data set: Compound was evaluated for log 1/Ki at alpha-2 adrenergic receptor. Conditions: read-out: Log 1/Ki (converted). The essentials: as §1

In data set [4] the target is T1, Alpha-1A adrenergic receptor. Kind of data set: Affinity to alpha-1 adrenergic receptor by the displacement of [3H]-prazosin from calf cerebral cortex membranes. It counts as tissue-based. The gist of the method:
as §1
For orientation: In a radioligand displacement assay an active substance lowers the binding of a labelled ligand.

Data set [5] can be described thus: Selectivity expressed as the ratio of Ki of [3H]prazosin to Ki of [3H]-clonidine.
For data set [6], the target named is T2, Alpha-2A adrenergic receptor. Kind of data set: Affinity to alpha-2 adrenergic receptor by the displacement of [3H]clonidine from calf cerebral cortex membranes. Format: tissue-based. The essentials: as §1

For the compound `c1ccc2c3c([nH]c2c1)C1CCCCN1CC3` (stereo not drawn), the log distribution coefficient (logD) in data set [1] turned out to be 1.83.

Turning to `c1cnc2[nH]c3c(c2c1)CCN1CCCCC31` (stereo not drawn), in data set [1], the logD stood at 0.16. The Ki is 537 nM in data set [2], 661 nM in data set [3], 540 nM in data set [4] and 660 nM in data set [6]. Also, in data set [5], the Selectivity stood at 0.8.

On to `c1ccc2c3c(sc2c1)C1CCCCN1CC3` (stereo not drawn), for which the logD in data set [1] was 2.09. Moreover, the Ki in data set [2] was 16.2 nM; in data set [3], 4.27 nM; in data set [4], 16.1 nM; in data set [6] it was 4.3 nM. Besides, the Selectivity in data set [5] was 3.7.

Consider `c1cc2c(s1)C1CCCCN1CC2` (stereo not drawn), for which the logD in data set [1] came out at 1.51. In addition, the Ki was 1100 nM in data set [2], 195 nM in data set [3], 1100 nM in data set [4] and 195 nM in data set [6]. For the same compound, the Selectivity in data set [5] was 5.6.

In turn, `c1ccc2c3c(oc2c1)C1CCCCN1CC3` (stereo not drawn) yielded a logD in data set [1] of 1.8. Besides, the Ki is 110 nM in data set [2], 16.2 nM in data set [3], 110 nM in data set [4] and 16.2 nM in data set [6]. The Selectivity in data set [5] came to 6.8.

Turning to `Nc1nc2c(s1)CCN1CCCCC21` (stereo not drawn), in data set [1], the logD is 0.39. For the same compound, the Ki in data set [2] was 2820 nM; in data set [3] it was 347 nM; in data set [4] it was 2800 nM; in data set [6], 350 nM. Besides, in data set [5], the Selectivity amounted to 8.

For the compound `c1[nH]nc2c1CCN1CCCCC21` (stereo not drawn), in data set [1], the logD came out at 0.16. For the same compound, the Ki is 24000 nM in data set [2], 9550 nM in data set [3], 24000 nM in data set [4] and 9600 nM in data set [6]. Besides, the Selectivity in data set [5] was 2.5.

Turning to `c1cnc2c(c1)CCN1CCCCC21` (stereo not drawn), the logD in data set [1] was determined as 0.39. The Ki in data set [2] is 3240 nM; in data set [3], 2000 nM; in data set [4], 3250 nM; in data set [6] it was 2000 nM. In addition, the Selectivity in data set [5] turned out to be 1.6.

The term logD denotes the decadic logarithm of the distribution of all forms, ionised or not, between an organic phase and buffer at a given pH. A lower logD goes with lower lipophilicity.
